These results are taken from ChEMBL document CHEMBL1136390, “Piperazinyl-linked fluoroquinolone dimers possessing potent antibacterial activity against drug-resistant strains of Staphylococcus aureus” (2003).

Each structure is given as a SMILES string. ≈ marks a conversion by molar mass, not a printed value.

Holding throughout (format): functional
Experiment [1] has as its system Staphylococcus aureus. Description: Minimum inhibitory concentration tested against Staphylococcus aureus 1199-3 strain. An outline of the steps:
(§1)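 MICs against S. aureus strains were read in µg/mL from a dilution series. Stated error for each MIC is ± one dilution.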

Experiment [2] concerns Staphylococcus aureus. Kind of experiment: Minimum inhibitory concentration tested against Staphylococcus aureus 1199 strain. In short, it runs like this: as §1
In experiment [3] the test system is Staphylococcus aureus. Description: Minimum inhibitory concentration tested against methicillin resistant Staphylococcus aureus 494 strain (MRSA 494). In short, it runs like this: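 MIC in µg/mL against drug-resistant S. aureus strains; error stated as ± one dilution.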
Experiment [4] concerns Staphylococcus aureus. Description: Minimum inhibitory concentration tested against Staphylococcus aureus 1199B strain. In short, it runs like this:
as §1

The test system of experiment [5] is Staphylococcus aureus. Kind of experiment: Minimum inhibitory concentration tested against vancomycin-insensitive SA (GISA 992 strain). In short, it runs like this:
as §1

As to `CCn1cc(C(=O)O)c(=O)c2cnc(N3CCN(Cc4ccc(CN5CCN(c6cc7c(cc6F)c(=O)c(C(=O)O)cn7C6CC6)CC5)cc4)CC3)nc21`, the minimal inhibitory concentration (MIC) in experiment [1] was below 0.03 µg/mL; in experiment [2], below 0.03 µg/mL; in experiment [3] it was 0.125 µg/mL (≈ 0.17 µM); in experiment [4], below 0.03 µg/mL; in experiment [5], 2 µg/mL (≈ 2.71 µM).
Turning to `O=C(O)c1cn(C2CC2)c2cc(N3CCN(Cc4ccc(CN5CCN(c6cc7c(cc6F)c(=O)c(C(=O)O)cn7C6CC6)CC5)cc4)CC3)c(F)cc2c1=O`, the minimal inhibitory concentration (MIC) in experiment [1] was found to be 0.125 µg/mL (≈ 0.163 µM); in experiment [2] it was 0.125 µg/mL (≈ 0.163 µM); in experiment [3], 0.125 µg/mL (≈ 0.163 µM); in experiment [4] it was 0.125 µg/mL (≈ 0.163 µM); in experiment [5] it was 4 µg/mL (≈ 5.23 µM).
`O=C(O)c1cn(C2CC2)c2cc(N3CCN(Cc4cccc(CN5CCN(c6cc7c(cc6F)c(=O)c(C(=O)O)cn7C6CC6)CC5)c4)CC3)c(F)cc2c1=O`: the MIC in experiment [1] is 0.06 µg/mL (≈ 0.0784 µM); in experiment [2], 0.06 µg/mL (≈ 0.0784 µM); in experiment [3], below 0.03 µg/mL; in experiment [4] it was 0.125 µg/mL (≈ 0.163 µM); in experiment [5], above 16 µg/mL.
Take `O=C(O)c1cn(C2CC2)c2cc(N3CCN(Cc4cccc(CN5CCN(c6cc7c(cc6F)c(=O)c(C(=O)O)cn7C6CC6)CC5)n4)CC3)c(F)cc2c1=O`: the minimum inhibitory concentration (MIC) in experiment [1] was below 0.03 µg/mL; in experiment [2] it was below 0.03 µg/mL; in experiment [3], 0.06 µg/mL (≈ 0.0783 µM); in experiment [4], below 0.03 µg/mL; in experiment [5], 8 µg/mL (≈ 10.4 µM).
As to `O=C(O)c1cn(C2CC2)c2cc(N3CCN(C/C=C/CN4CCN(c5cc6c(cc5F)c(=O)c(C(=O)O)cn6C5CC5)CC4)CC3)c(F)cc2c1=O`, the MIC was 0.06 µg/mL (≈ 0.0839 µM) in experiment [1]; 0.03 µg/mL (≈ 0.042 µM) in experiment [2]; 0.125 µg/mL (≈ 0.175 µM) in experiment [3]; 0.03 µg/mL (≈ 0.042 µM) in experiment [4]; above 16 µg/mL in experiment [5].
Regarding `CCn1cc(C(=O)O)c(=O)c2cnc(N3CCN(Cc4ccc(CN5CCN(c6ncc7c(=O)c(C(=O)O)cn(CC)c7n6)CC5)cc4)CC3)nc21`, the MIC in experiment [1] was found to be 0.5 µg/mL (≈ 0.705 µM); in experiment [2] it was 0.5 µg/mL (≈ 0.705 µM); in experiment [3], 2 µg/mL (≈ 2.82 µM); in experiment [4], 4 µg/mL (≈ 5.64 µM); in experiment [5], 8 µg/mL (≈ 11.3 µM).
Turning to `CCn1cc(C(=O)O)c(=O)c2cc(F)c(N3CCN(C/C=C/CN4CCN(c5cc6c(cc5F)c(=O)c(C(=O)O)cn6CC)CC4)CC3)cc21`, the minimum inhibitory concentration (MIC) is 0.125 µg/mL (≈ 0.181 µM) in experiment [1]; 0.25 µg/mL (≈ 0.362 µM) in experiment [2]; 0.125 µg/mL (≈ 0.181 µM) in experiment [3]; 0.125 µg/mL (≈ 0.181 µM) in experiment [4]; above 16 µg/mL in experiment [5].
As to `O=C(O)c1cn(C2CC2)c2cc(N3CCN(Cc4ccc(-c5ccc(CN6CCN(c7cc8c(cc7F)c(=O)c(C(=O)O)cn8C7CC7)CC6)cc5)cc4)CC3)c(F)cc2c1=O`, the minimum inhibitory concentration (MIC) in experiment [1] was 8 µg/mL (≈ 9.51 µM); in experiment [2], 4 µg/mL (≈ 4.76 µM); in experiment [4], 8 µg/mL (≈ 9.51 µM); in experiment [5] it was above 16 µg/mL.
Turning to `CCn1cc(C(=O)O)c(=O)c2cc(F)c(N3CCN(Cc4ccc(CN5CCN(c6cc7c(cc6F)c(=O)c(C(=O)O)cn7C6CC6)CC5)cc4)CC3)cc21`, the MIC is below 0.03 µg/mL in experiment [1], below 0.03 µg/mL in experiment [2], 0.06 µg/mL (≈ 0.0797 µM) in experiment [4] and 4 µg/mL (≈ 5.31 µM) in experiment [5].
Regarding `CCn1cc(C(=O)O)c(=O)c2cc(F)c(N3CCN(Cc4ccc(CN5CCN(c6cc7c(cc6F)c(=O)c(C(=O)O)cn7CC)CC5)cc4)CC3)cc21`, the MIC in experiment [1] worked out at 0.06 µg/mL (≈ 0.081 µM); in experiment [2], 0.06 µg/mL (≈ 0.081 µM); in experiment [3], 0.06 µg/mL (≈ 0.081 µM); in experiment [4], 1 µg/mL (≈ 1.35 µM); in experiment [5], 4 µg/mL (≈ 5.4 µM).
In the case of `O=C(O)c1cn(C2CC2)c2cc(N3CCNCC3)c(F)cc2c1=O` [CIPROFLOXACIN], the minimal inhibitory concentration (MIC) in experiment [1] was 1 µg/mL (≈ 3.02 µM); in experiment [3] it was 0.5 µg/mL (≈ 1.51 µM); in experiment [4], 8 µg/mL (≈ 24.1 µM); in experiment [5] it was above 32 µg/mL.
`CCn1cc(C(=O)O)c(=O)c2cc(F)c(N3CCNCC3)cc21` [NORFLOXACIN]: the minimum inhibitory concentration (MIC) was 4 µg/mL (≈ 12.5 µM) in experiment [1]; 0.5 µg/mL (≈ 1.57 µM) in experiment [2]; 2 µg/mL (≈ 6.26 µM) in experiment [3]; above 16 µg/mL in experiment [4]; above 16 µg/mL in experiment [5].
For `CCn1cc(C(=O)O)c(=O)c2cnc(N3CCNCC3)nc21` [PIPEMIDIC ACID], the MIC in experiment [1], in experiment [2], in experiment [4] and in experiment [5] was above 16 µg/mL each time.

One may read the MIC as the least concentration at which growth counts as inhibited. A higher MIC goes with a less susceptible organism.
